Results taken from ChEMBL document CHEMBL1132980, “1,2,4-Triazolo[4,3-a]quinoxalin-1-one: a versatile tool for the synthesis of potent and selective adenosine receptor antagonists” (J Med Chem, 2000).

Tests used:
[1] = biological target: T1, Adenosine receptor A1 (Bos taurus) (UniProt P28190); experiment: Binding affinity towards Adenosine A1 receptor of bovine brain membrane using [3H]-CHA at 20 uM
T1 sequence (whole entry): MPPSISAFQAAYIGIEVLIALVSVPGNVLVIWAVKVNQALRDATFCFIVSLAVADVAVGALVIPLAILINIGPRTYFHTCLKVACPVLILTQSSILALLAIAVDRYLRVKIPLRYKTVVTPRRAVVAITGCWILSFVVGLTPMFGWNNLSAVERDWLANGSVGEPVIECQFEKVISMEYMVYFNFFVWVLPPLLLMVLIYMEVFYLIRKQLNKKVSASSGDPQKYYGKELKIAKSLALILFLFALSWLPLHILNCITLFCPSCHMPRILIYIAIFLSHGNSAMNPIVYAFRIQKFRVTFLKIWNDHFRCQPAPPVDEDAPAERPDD
In short: (§1)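 Compounds dissolved in DMSO (2% in buffer), with blank runs for solvent effect. Membrane protein measured after solubilization in 0.75 N NaOH against a BSA standard.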

[2] = biological target: T2, Adenosine receptor A3 (Homo sapiens, UniProt P0DMS8); experiment: Binding affinity towards human adenosine A3 receptor expressed in HEK293 cells in presence of [125I]-AB-MECA at a concentration of 1 uM; assay type: cell-based
T2 sequence (P0DMS8 whole entry): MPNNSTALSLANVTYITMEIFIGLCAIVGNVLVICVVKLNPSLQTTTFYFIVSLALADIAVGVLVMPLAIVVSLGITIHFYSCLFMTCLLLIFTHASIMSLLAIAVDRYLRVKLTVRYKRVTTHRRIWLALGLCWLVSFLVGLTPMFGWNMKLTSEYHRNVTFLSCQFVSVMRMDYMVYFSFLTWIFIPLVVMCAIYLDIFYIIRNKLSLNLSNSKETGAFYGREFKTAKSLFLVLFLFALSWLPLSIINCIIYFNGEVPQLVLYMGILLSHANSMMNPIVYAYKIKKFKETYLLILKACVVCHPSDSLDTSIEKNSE

[3] = test system: Adenosine receptor A2a (Bos taurus); experiment: Binding affinity towards adenosine A2A receptor of bovine striatal membrane in presence of [3H]-CGS- at a concentration of 20 uM
[4] = biological target: T3, Adenosine receptor A1 (Bos taurus, UniProt P28190); experiment: Binding affinity towards adenosine A1 receptor of bovine brain membrane in presence of [3H]CHA at a concentration of 20 uM; in short: as §1
T3 sequence (P28190 whole entry): T1 sequence (whole entry)

[5] = biological target: T3, Adenosine receptor A1; experiment: Binding affinity towards adenosine A1 receptor of bovine brain membrane using [3H]-CHA at 20 uM
[6] = biological target: T2, Adenosine receptor A3; experiment: Binding affinity towards human adenosine A3 receptor expressed in HEK293 cells using [125I]AB-MECA at 1 uM; assay type: cell-based
[7] = biological target: T4, Adenosine receptor A3 (Homo sapiens) (UniProt P0DMS8); experiment: Binding affinity towards human Adenosine A3 receptor expressed in HEK293 cells using [125I]AB-MECA at 1 uM; assay type: cell-based
T4 sequence (whole entry): T2 sequence (P0DMS8 whole entry)

[8] = test system: Adenosine receptor A2a (Bos taurus); experiment: Binding affinity towards adenosine A2A receptor of bovine striatal membrane in presence of [3H]-CGS-
[9] = biological target: Adenosine receptor A2a (Bos taurus); experiment: Binding affinity towards Adenosine A2A receptor of bovine striatal membrane using [3H]-CGS- at 20 uM

| SMILES | Ki [2] [µM] | inhibition [3] [%] | Ki [4] [µM] | also measured |
| --- | --- | --- | --- | --- |
| Cc1cccc(-n2nc3c(=O)[nH]c4ccccc4n3c2=O)c1 | 0.091 | 5 | 0.436 | – |
| O=C(Cc1ccccc1)Nc1nc2ccccc2n2c(=O)n(-c3ccccc3)nc12 | 0.00375 | 62 | 0.0063 | – |
| COc1ccc(-n2nc3c(N)nc4ccccc4n3c2=O)cc1 | 0.0453 | – | 0.312 | – |
| O=c1n(-c2ccccc2)nc2c(NC3CCCC3)nc3ccccc3n12 | 0.0554 | – | 0.00042 | – |
| O=C(Nc1nc2ccccc2n2c(=O)n(-c3ccccc3)nc12)c1ccccc1 | 0.00147 | 53 | 0.0896 | – |
| O=c1n(-c2ccccc2)nc2c(NCC(c3ccccc3)c3ccccc3)nc3ccccc3n12 | – | – | – | Ki [5]: 0.054 µM; Ki [6]: 1.02 µM |
| C#CCn1c(=O)c2nn(-c3ccccc3)c(=O)n2c2ccccc21 | 0.479 | – | – | – |
| O=c1n(-c2ccccc2)nc2c(NCCCc3ccccc3)nc3ccccc3n12 | 0.0409 | 61 | 0.0179 | – |
| Nc1nc2ccccc2n2c(=O)n(-c3ccc(Cl)cc3)nc12 | 0.329 | 37 | 0.426 | – |
| O=c1n(-c2ccccc2)nc2c(NC3CCCCC3)nc3ccccc3n12 | 0.506 | – | 0.00143 | – |
| COc1ccc(NC(=O)Nc2nc3ccccc3n3c(=O)n(-c4ccccc4)nc23)cc1 | 0.96 | – | 2.6 | – |
| Nc1cccc2c1nc(N)c1nn(-c3ccccc3)c(=O)n12 | – | – | – | inhibition [7]: 54% |
| O=c1[nH]c2ccccc2n2c(=O)n(-c3ccccc3)nc12 | 0.08 | 64 | 0.515 | – |
| O=C(Nc1ccccc1)Nc1nc2ccccc2n2c(=O)n(-c3ccccc3)nc12 | 0.276 | – | – | – |
| O=c1n(-c2cccc(F)c2)nc2c(NC3CCCC3)nc3ccccc3n12 | 0.173 | – | 0.0011 | Ki [8]: 0.148 µM |
| Cn1c(=O)c2[nH]c(C3CCCC3)nc2n(C)c1=O [8-CYCLOPENTYLTHEOPHYLLINE] | – | – | – | Ki [5]: 0.0005 µM; Ki [6]: 1.3 µM |
| Cn1c(=O)c2nn(-c3ccccc3)c(=O)n2c2ccccc21 | 0.0366 | 53 | 0.309 | – |
| Cc1cccc(-n2nc3c(N)nc4ccccc4n3c2=O)c1 | 0.0285 | – | 0.02 | – |
| Cc1ccc(N2CN3C(=N2)C(=O)Nc2ccccc23)cc1 | 0.197 | – | – | inhibition [1]: 48% |
| Nc1nc2c(NCc3ccccc3)cccc2n2c(=O)n(-c3ccccc3)nc12 | – | – | 0.73 | inhibition [7]: 30%; Ki [9]: 0.0065 µM |
| Nc1nc2ccccc2n2c(=O)n(-c3ccccc3)nc12 | – | – | – | inhibition [7]: 36% |
| Nc1nc2ccccc2n2c(=O)n(-c3cccc(F)c3)nc12 | 0.157 | – | 0.0285 | – |
| O=c1n(-c2cccc(F)c2)nc2c(NC3CCCCC3)nc3ccccc3n12 | 0.0442 | – | 0.0049 | Ki [9]: 0.066 µM |
| Cc1cccc(-n2nc3c(NC4CCCC4)nc4ccccc4n3c2=O)c1 | 0.0275 | – | – | – |

Second part, led by results:

| Ki [2] [µM] | inhibition [3] [%] | Ki [4] [µM] | SMILES | also measured |
| --- | --- | --- | --- | --- |
| 0.137 | 8 | – | Cn1c(=O)c2nn(-c3ccc(Cl)cc3)c(=O)n2c2ccccc21 | inhibition [1]: 29% |
| 0.504 | 0 | – | Cc1ccc(-n2nc3c(=O)n(C)c4ccccc4n3c2=O)cc1 | inhibition [1]: 22% |
| 0.063 | 20 | 0.2 | O=c1[nH]c2ccccc2n2c(=O)n(-c3cccc(F)c3)nc12 | – |
| 1.25 | 44 | 0.406 | CCCn1c(=O)c2nn(-c3ccccc3)c(=O)n2c2ccccc21 | – |
| 0.0483 | – | – | Cc1ccc(-n2nc3c(N)nc4ccccc4n3c2=O)cc1 | – |
| 0.016 | – | 0.934 | COc1ccc(-n2nc3c(=O)[nH]c4ccccc4n3c2=O)cc1 | – |
| 0.548 | 41 | 0.0042 | Cc1cccc(-n2nc3c(NC4CCCCC4)nc4ccccc4n3c2=O)c1 | – |
| 0.0561 | 0 | 0.0801 | O=c1n(-c2ccc(Cl)cc2)nc2c(NC3CCCCC3)nc3ccccc3n12 | – |
| 0.0158 | – | 0.0093 | CCC(=O)Nc1nc2ccccc2n2c(=O)n(-c3ccccc3)nc12 | – |
| 0.201 | 59 | 0.0048 | O=c1n(-c2ccccc2)nc2c(NCCc3ccccc3)nc3ccccc3n12 | – |
| 0.025 | 0 | 0.155 | Cc1ccc(-n2nc3c(=O)[nH]c4ccccc4n3c2=O)cc1 | – |
| 0.002 | – | 0.0043 | CC(=O)Nc1nc2ccccc2n2c(=O)n(-c3ccccc3)nc12 | – |
| 0.114 | – | 1.02 | O=c1[nH]c2ccccc2n2c(=O)n(-c3ccc(Cl)cc3)nc12 | – |
| 1.7 | 59 | 0.055 | O=c1n(-c2ccccc2)nc2c(NCc3ccccc3)nc3ccccc3n12 | – |
